# Legend:
# [1] = test system: Rattus norvegicus; test: Toxicity in Wistar rat assessed as liver weight at 6 umol/100 g body weight, ip relative to control; format: organism-based; settings: in vivo
# [2] = test system: Rattus norvegicus; test: Toxicity in Wistar rat assessed as lipidperoxidation product level in kidney at 1 umol/100 g body weight, ip by fluorometric analysis relative to control; format: organism-based; settings: in vivo
# In short: (§1)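 Rats dosed i.p.; tissues taken after 24 h. For GSH/GSSG, tissue homogenized in 11 volumes of 0.2 M sodium phosphate (5 mM EDTA, pH 8.0) plus 4 volumes of 25% metaphosphoric acid and centrifuged 12 000 × g, 4 °C, 30 min; supernatant read photometrically (GSH) or fluorometrically (GSSG). Lipid peroxidation products measured as TBARS in 19-volume ice-cold saline homogenates, fluorometrically.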
# [3] = test system: Rattus norvegicus; test: Toxicity in Wistar rat assessed as lipidperoxidation product level in brain at 1 umol/100 g body weight, ip by fluorometric analysis relative to control; format: organism-based; settings: in vivo; in short: as §1
# [4] = test system: Rattus norvegicus; test: Toxicity in Wistar rat assessed as kidney weight at 1 umol/100 g body weight, ip relative to control; format: organism-based; settings: in vivo
# [5] = test system: Rattus norvegicus; test: Toxicity in Wistar rat assessed as total glutathione level in kidney at 6 umol/100 g body weight, ip by fluorometric analysis relative to control; format: organism-based; settings: in vivo; in short: as §1
# [6] = test system: Rattus norvegicus; test: Toxicity in Wistar rat assessed as lipidperoxidation product level in brain at 6 umol/100 g body weight, ip by fluorometric analysis relative to control; format: organism-based; settings: in vivo; in short: as §1
# [7] = test system: Rattus norvegicus; test: Toxicity in Wistar rat assessed as protein content in liver at 1 umol/100 g body weight, ip by Biuret method relative to control; format: organism-based; settings: in vivo
# In short: (§2)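 Rats dosed i.p.; after 24 h, liver homogenized 1:3 w/v in 0.1 M sodium phosphate pH 7.4 and centrifuged at 9000 × g, 4 °C, 20 min. Supernatant protein determined by the Biuret method. Ethoxyresorufin-O-deethylation measured fluorometrically as resorufin formed.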
# [8] = test system: Rattus norvegicus; test: Toxicity in Wistar rat assessed as GSSG level in brain at 6 umol/100 g body weight, ip by fluorometric analysis relative to control; format: organism-based; settings: in vivo; in short: as §1
# [9] = test system: Rattus norvegicus; test: Toxicity in Wistar rat assessed as body weight at 6 umol/100 g body weight, ip relative to control; format: organism-based; settings: in vivo
# [10] = test system: Rattus norvegicus; test: Toxicity in Wistar rat assessed as GSSG level in kidney at 6 umol/100 g body weight, ip by fluorometric analysis relative to control; format: organism-based; settings: in vivo; in short: as §1
# [11] = test system: Rattus norvegicus; test: Toxicity in Wistar rat assessed as GSH level in brain at 1 umol/100 g body weight, ip by fluorometric analysis relative to control; format: organism-based; settings: in vivo
# [12] = test system: Rattus norvegicus; test: Toxicity in Wistar rat assessed as kidney weight at 6 umol/100 g body weight, ip relative to control; format: organism-based; settings: in vivo
# [13] = test system: Rattus norvegicus; test: Toxicity in Wistar rat assessed as body weight at 1 umol/100 g body weight, ip relative to control; format: organism-based; settings: in vivo
# [14] = test system: Rattus norvegicus; test: Toxicity in Wistar rat scopolamine-induced cognition impairment model assessed as change in movement at 1 umol/100 g body weight, ip; format: organism-based; settings: in vivo
# In short: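 60-day-old female Wistar rats were trained in an eight-arm radial maze to no errors in under 60 s on 3 consecutive days; each rat served as its own control. Compound in saline was given i.p., then scopolamine (0.05 mg/100 g, saline, i.p.) 5 min later. Errors plus baits not found after 10 min and total searching time were recorded before and 20, 60 and 120 min after scopolamine; n = 14, mean ± SEM.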
# [15] = test system: Rattus norvegicus; test: Toxicity in Wistar rat assessed as GSSG level in brain at 1 umol/100 g body weight, ip by fluorometric analysis relative to control; format: organism-based; settings: in vivo; in short: as §1
# [16] = test system: Rattus norvegicus; test: Toxicity in Wistar rat assessed as total glutathione level in liver at 1 umol/100 g body weight, ip by fluorometric analysis relative to control; format: organism-based; settings: in vivo; in short: as §1
# [17] = test system: Rattus norvegicus; test: Toxicity in Wistar rat assessed as brain weight at 6 umol/100 g body weight, ip relative to control; format: organism-based; settings: in vivo
# [18] = test system: Rattus norvegicus; test: Toxicity in Wistar rat assessed as GSH level in liver at 6 umol/100 g body weight, ip by fluorometric analysis relative to control; format: organism-based; settings: in vivo
# [19] = test system: Rattus norvegicus; test: Toxicity in Wistar rat assessed as lipidperoxidation product level in liver at 1 umol/100 g body weight, ip relative to control; format: organism-based; settings: in vivo
# [20] = test system: Rattus norvegicus; test: Toxicity in Wistar rat assessed as liver weight at 1 umol/100 g body weight, ip relative to control; format: organism-based; settings: in vivo
# [21] = test system: Rattus norvegicus; test: Toxicity in Wistar rat assessed as ethoxyresorufin-O-deethylation activity in liver measured as resorufin level at 6 umol/100 g body weight, ip by fluorometric analysis relative to control; format: organism-based; settings: in vivo; in short: as §2
# [22] = test system: Rattus norvegicus; test: Toxicity in Wistar rat assessed as lipidperoxidation product level in kidney at 6 umol/100 g body weight, ip by fluorometric analysis relative to control; format: organism-based; settings: in vivo; in short: as §1
# [23] = test system: Rattus norvegicus; test: Toxicity in Wistar rat assessed as ethoxycoumarin-O-deethylation activity in liver measured as 7-hydroxycoumarin level at 1 umol/100 g body weight, ip by fluorometric analysis relative to control; format: organism-based; settings: in vivo
# [24] = test system: Rattus norvegicus; test: Toxicity in Wistar rat assessed as brain weight at 1 umol/100 g body weight, ip relative to control; format: organism-based; settings: in vivo
# [25] = test system: Rattus norvegicus; test: Toxicity in Wistar rat assessed as GSH level in liver at 1 umol/100 g body weight, ip by fluorometric analysis relative to control; format: organism-based; settings: in vivo
# [26] = test system: Rattus norvegicus; test: Toxicity in Wistar rat assessed as ethoxyresorufin-O-deethylation activity in liver measured as resorufin level at 1 umol/100 g body weight, ip by fluorometric analysis relative to control; format: organism-based; settings: in vivo; in short: as §2
# [27] = test system: Rattus norvegicus; test: Toxicity in Wistar rat assessed as total glutathione level in liver at 6 umol/100 g body weight, ip by fluorometric analysis relative to control; format: organism-based; settings: in vivo
# In short: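 Rats were dosed, killed 24 h later, and liver and other tissues were taken. Samples were homogenized in 11 vol 0.2 M sodium phosphate (5 mM EDTA, pH 8.0) plus 4 vol 25% metaphosphoric acid, then spun at 12 000 × g, 4 °C, 30 min. GSH was read photometrically and GSSG fluorometrically in the supernatant, alongside total glutathione.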
# [28] = test system: Rattus norvegicus; test: Toxicity in Wistar rat assessed as total glutathione level in kidney at 1 umol/100 g body weight, ip by fluorometric analysis relative to control; format: organism-based; settings: in vivo; in short: as §1
# [29] = test system: Rattus norvegicus; test: Toxicity in Wistar rat assessed as GSSG level in kidney at 1 umol/100 g body weight, ip by fluorometric analysis relative to control; format: organism-based; settings: in vivo; in short: as §1
# [30] = test system: Rattus norvegicus; test: Antialzheimer activity in Wistar rat scopolamine-induced cognition impairment model assessed as total exploration time at 1 umol/100 g body weight, ip treated for 5 mins prior to scopolamine-challenge by eight-arm radial maze test relative to control; format: functional
# In short: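 Female 60-day-old Wistar rats (Han:Wist) trained in an eight-arm radial maze to error-free trials under 60 s on three consecutive days; each animal served as its own control. Test agent given i.p. in saline 5 min before scopolamine (0.05 mg/100 g b. wt., i.p. in saline). Errors plus baits not found after 10 min, and total searching time, recorded before and 20, 60, 120 min after scopolamine; n = 14, mean ± SEM.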
# [31] = test system: Rattus norvegicus; test: Toxicity in Wistar rat assessed as GSH level in brain at 6 umol/100 g body weight, ip by fluorometric analysis relative to control; format: organism-based; settings: in vivo
# [32] = test system: Rattus norvegicus; test: Toxicity in Wistar rat assessed as GSSG level in liver at 6 umol/100 g body weight, ip by fluorometric analysis relative to control; format: organism-based; settings: in vivo; in short: as §1
# [33] = test system: Rattus norvegicus; test: Toxicity in Wistar rat assessed as protein content in liver at 6 umol/100 g body weight, ip by Biuret method relative to control; format: organism-based; settings: in vivo; in short: as §2
# [34] = test system: Rattus norvegicus; test: Toxicity in Wistar rat assessed as change in movement at 1 umol/100 g body weight, ip; format: organism-based; settings: in vivo
# [35] = test system: Rattus norvegicus; test: Toxicity in Wistar rat assessed as total glutathione level in brain at 6 umol/100 g body weight, ip by fluorometric analysis relative to control; format: organism-based; settings: in vivo; in short: as §1
# [36] = test system: Rattus norvegicus; test: Toxicity in Wistar rat assessed as total glutathione level in brain at 1 umol/100 g body weight, ip by fluorometric analysis relative to control; format: organism-based; settings: in vivo; in short: as §1
# [37] = test system: Rattus norvegicus; test: Toxicity in Wistar rat assessed as GSH level in kidney at 1 umol/100 g body weight, ip by fluorometric analysis relative to control; format: organism-based; settings: in vivo
# [38] = test system: Rattus norvegicus; test: Toxicity in Wistar rat assessed as ethylmorphine-N-demethylation activity in liver measured as formaldehyde level at 1 umol/100 g body weight, ip by photometric analysis relative to control; format: organism-based; settings: in vivo
# [39] = test system: Rattus norvegicus; test: Toxicity in Wistar rat assessed as ethylmorphine-N-demethylation activity in liver measured as formaldehyde level at 6 umol/100 g body weight, ip by photometric analysis relative to control; format: organism-based; settings: in vivo
# [40] = test system: Rattus norvegicus; test: Toxicity in Wistar rat assessed as GSH level in kidney at 6 umol/100 g body weight, ip by fluorometric analysis relative to control; format: organism-based; settings: in vivo
# [41] = test system: Rattus norvegicus; test: Toxicity in Wistar rat assessed as GSSG level in liver at 1 umol/100 g body weight, ip by fluorometric analysis relative to control; format: organism-based; settings: in vivo; in short: as §1
# [42] = test system: Rattus norvegicus; test: Toxicity in Wistar rat assessed as ethoxycoumarin-O-deethylation activity in liver measured as 7-hydroxycoumarin level at 6 umol/100 g body weight, ip by fluorometric analysis relative to control; format: organism-based; settings: in vivo
# [43] = test system: Rattus norvegicus; test: Toxicity in Wistar rat assessed as lipidperoxidation product level in liver at 6 umol/100 g body weight, ip relative to control; format: organism-based; settings: in vivo
structure (smiles),measurement,setting,value
Nc1c2c(nc3ccccc13)CCCC2 [TACRINE],Activity,[1],6.2 g
same,Activity,[2],87.4 nmol/g
same,Activity,[3],123 nmol/g
same,Activity,[4],0.65 g
same,Activity,[5],1800 µg/g
same,Activity,[6],154 nmol/g
same,Activity,[7],61.8 mg/mL
same,Activity,[8],75.6 µg/g
same,Activity,[9],219 g
same,Activity,[10],171 µg/g
same,Activity,[11],665 µg/g
same,Activity,[12],0.61 g
same,Activity,[13],228 g
same,Activity,[14],Toxic
same,Activity,[15],79.9 µg/g
same,Activity,[16],3378 µg/g
same,Activity,[17],1.82 g
same,Activity,[18],2310 µg/g
same,Activity,[19],63.8 nmol/g
same,Activity,[20],6.8 g
same,Activity,[21],100 pmol/mg/min
same,Activity,[22],89.2 nmol/g
same,Activity,[23],207 pmol/mg/min
same,Activity,[24],1.77 g
same,Activity,[25],2542 µg/g
same,Activity,[26],134 pmol/mg/min
same,Activity,[27],3173 µg/g
same,Activity,[28],1821 µg/g
same,Activity,[29],170 µg/g
same,Time,[30],237 s
same,Activity,[31],671 µg/g
same,Activity,[32],431 µg/g
same,Activity,[33],65.5 mg/mL
same,Activity,[34],Toxic
same,Activity,[35],822 µg/g
same,Activity,[36],824 µg/g
same,Activity,[37],1480 µg/g
same,Activity,[38],0.6 nmol/mg/min
same,Activity,[39],0.44 nmol/mg/min
same,Activity,[40],1457 µg/g
same,Activity,[41],418 µg/g
same,Activity,[42],197 pmol/mg/min
same,Activity,[43],62 nmol/g

# — ChEMBL document CHEMBL3124940, “Design, synthesis and biological evaluation of D-ring opened galantamine analogs as multifunctional anti-Alzheimer agents” (Eur J Med Chem, 2014)
